From ChEMBL document CHEMBL3112482, “Nonclassical antifolates, part 5. Benzodiazepine analogs as a new class of DHFR inhibitors: synthesis, antitumor testing and molecular modeling study” (Eur J Med Chem, 2014)

How the values were obtained:
Type in all cases: functional
[1] = system: RPMI-8226; experiment: Growth inhibition of human RPMI8226 cells at 10 uM after 48 hrs; settings: RPMI-8226, 48 h, read-out: GI
How it was run: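 Single-dose primary screen in the NCI 60 human tumour cell line panel, run at the NCI facility. The panel covers nine subpanels: leukaemia, non-small cell lung, colon, CNS, melanoma, ovarian, renal, prostate and breast. Read-out was percent growth of treated cells, shown as a mean graph and reported as percent growth inhibition.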

[2] = system: Cancer cell lines; experiment: Ratio of 5-FU LC50 to compound LC50 for human non-small cell lung cancer cells
How it was run: (§1)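 Compounds passing the NCI single-dose primary screen were retested across the 60 human tumour cell lines (nine subpanels) over a 5-log dose range. GI50, TGI and LC50 were recorded for each cell line, with 5-fluorouracil run as the reference drug. Subpanel values for compound and 5-FU were then compared.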

[3] = system: Cancer cell lines; experiment: Ratio of 5-FU LC50 to compound LC50 for human ovarian cancer cells; how it was run: as §1
[4] = system: Cancer cell lines; experiment: Ratio of 5-FU GI50 to compound GI50 for human renal cancer cells; how it was run: as §1
[5] = system: Cancer cell lines; experiment: Ratio of 5-FU TGI to compound TGI for human CNS cancer cells
[6] = system: Cancer cell lines; experiment: Ratio of 5-FU LC50 to compound LC50 for human prostate cancer cells; how it was run: as §1
[7] = system: Cancer cell lines; experiment: Ratio of 5-FU GI50 to compound GI50 for human colon cancer cells; how it was run: as §1
[8] = system: Cancer cell lines; experiment: Ratio of 5-FU LC50 to compound LC50 for human colon cancer cells; how it was run: as §1
[9] = system: Cancer cell lines; experiment: Ratio of 5-FU TGI to compound TGI for human breast cancer cells
[10] = system: Leukemia cell; experiment: Ratio of 5-FU TGI to compound TGI for human leukemia cells
[11] = system: Melanoma cell; experiment: Ratio of 5-FU TGI to compound TGI for human melanoma cells

| SMILES | inhibition of growth at 10 µM [1] | RatioLC50 [2] | RatioLC50 [3] | RatioGI50 [4] | Ratio [5] | RatioLC50 [6] | RatioGI50 [7] | RatioLC50 [8] | Ratio [9] | Ratio [10] | Ratio [11] |
| --- | --- | --- | --- | --- | --- | --- | --- | --- | --- | --- | --- |
| COc1ccc(/C=C2\CCCc3c2nc(C)nc3-c2ccc(OC)cc2)cc1 | 50.1% |  |  |  |  |  |  |  |  |  |  |
| COc1cc(/C=C2\CCCc3c2nc(N)nc3-c2cc(OC)c(OC)c(OC)c2)cc(OC)c1OC |  | 15 | 15 | 15 | 15 | 15 | 15 | 15 | 15 | 15 | 15 |
| COc1ccc(/C=C2\CCCC3=C(c4ccc(OC)cc4)Nc4ccccc4N=C32)cc1 | 74.3% |  |  |  |  |  |  |  |  |  |  |
| COc1cc(/C=C2\CCCc3c2nc(C)nc3-c2cc(OC)c(OC)c(OC)c2)cc(OC)c1OC |  | 15 | 15 | 15 | 15 | 15 | 15 | 15 | 15 | 15 | 15 |
| COc1ccc(/C=C2\CCCc3c2nc(N)nc3-c2ccc(OC)cc2)cc1 | 42.3% |  |  |  |  |  |  |  |  |  |  |
| COc1cc(/C=C2\CCCC3=C(c4cc(OC)c(OC)c(OC)c4)Nc4ccccc4N=C32)cc(OC)c1OC |  | 11 | 11 | 11 | 11 | 11 | 11 | 11 | 11 | 11 | 11 |
| COc1ccc(/C=C2\CCCc3c2nc(N)nc3-c2ccc(OC)c(OC)c2)cc1OC | 84.8% |  |  |  |  |  |  |  |  |  |  |
| Cc1nc2c(c(-c3ccc(Br)cc3)n1)CCC/C2=C\c1ccc(Br)cc1 | 73.7% |  |  |  |  |  |  |  |  |  |  |
